For 14 compounds, Ki and Activity results are on record in ChEMBL document CHEMBL1157576, “Development of selective and reversible pyrazoline based MAO-A inhibitors: Synthesis, biological evaluation and docking studies” (Bioorg Med Chem, 2010).

Holding throughout (format): tissue-based
The target of data set [1] is T1, Amine oxidase [flavin-containing] A (Rattus norvegicus, UniProt P21396).
T1 sequence (P21396 whole entry): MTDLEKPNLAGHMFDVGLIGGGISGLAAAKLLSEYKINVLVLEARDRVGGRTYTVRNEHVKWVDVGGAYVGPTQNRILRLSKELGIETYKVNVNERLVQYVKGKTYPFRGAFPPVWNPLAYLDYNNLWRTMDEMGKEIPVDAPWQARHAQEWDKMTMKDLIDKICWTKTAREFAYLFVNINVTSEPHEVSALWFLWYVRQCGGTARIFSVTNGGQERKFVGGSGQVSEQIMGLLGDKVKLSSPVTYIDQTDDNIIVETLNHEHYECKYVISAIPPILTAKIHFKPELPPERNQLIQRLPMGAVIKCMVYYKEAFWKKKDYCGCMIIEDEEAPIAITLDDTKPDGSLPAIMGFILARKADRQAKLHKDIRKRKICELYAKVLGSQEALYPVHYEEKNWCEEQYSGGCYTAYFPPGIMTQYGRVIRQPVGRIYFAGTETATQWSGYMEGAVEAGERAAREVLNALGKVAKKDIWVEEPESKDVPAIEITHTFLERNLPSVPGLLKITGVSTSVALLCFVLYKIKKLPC
The data set can be described thus: Competitive inhibition of MAOA in rat liver homogenate after 60 mins by Lineweaver-Burke plot analysis. As to conditions: read-out: Kic; call rule not given here.

Data set [2] has as its target T2, Amine oxidase [flavin-containing] B (Rattus norvegicus, UniProt P19643).
T2 sequence (P19643 whole entry): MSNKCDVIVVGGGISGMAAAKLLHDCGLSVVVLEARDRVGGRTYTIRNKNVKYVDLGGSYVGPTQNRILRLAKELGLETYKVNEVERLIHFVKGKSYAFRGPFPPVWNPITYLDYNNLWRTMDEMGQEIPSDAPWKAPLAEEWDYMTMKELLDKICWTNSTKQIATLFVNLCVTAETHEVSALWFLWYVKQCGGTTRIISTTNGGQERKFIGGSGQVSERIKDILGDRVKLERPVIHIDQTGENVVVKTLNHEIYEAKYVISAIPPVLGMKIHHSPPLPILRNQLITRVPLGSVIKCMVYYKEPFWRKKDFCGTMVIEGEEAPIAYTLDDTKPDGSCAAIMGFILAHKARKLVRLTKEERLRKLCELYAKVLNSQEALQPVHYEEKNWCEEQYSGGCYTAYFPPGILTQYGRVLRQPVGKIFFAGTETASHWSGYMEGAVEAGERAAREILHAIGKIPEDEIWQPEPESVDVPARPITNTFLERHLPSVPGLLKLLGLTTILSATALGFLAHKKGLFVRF
The data set can be described thus: Competitive inhibition of MAOB in rat liver homogenate after 60 mins by Lineweaver-Burke plot analysis. As to conditions: read-out: Kic.

Data set [3] addresses T1, Amine oxidase [flavin-containing] A. Briefly: Reversible inhibition of MAOA in rat liver homogenate assessed as recovery of enzyme activity at 1 to 1000 uM up to 24 hrs by dialysis. An outline of the steps:
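Rat liver MAO was incubated with compound (1–1000 µM, DMSO ≤1%) at 37 °C for 0–60 min. It was then dialysed for 24 h at 37 °C against potassium phosphate buffer, pH 7.6. Recovered activity was measured by the Holt coupled assay using p-tyramine, with absorbance read at 498 nm.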

As for `COc1ccc(NC(=S)N2N=C(c3ccc(O)cc3)CC2c2ccco2)cc1` (configuration not stated), the Ki is 0.95 µM in data set [1] and 1060 µM in data set [2]. The result in data set [3] was Active.
For `Cc1ccc(NC(=S)N2N=C(c3ccc(O)cc3)CC2c2ccco2)cc1` (configuration not stated), the figures for the Ki in data set [1] and in data set [2] were 0.48 µM and 5010 µM, respectively. For the same compound, the result in data set [3] was Active.
The matching figures for `COc1ccccc1NC(=S)N1N=C(c2ccc(O)cc2)CC1c1ccco1` (configuration not stated): 0.755 µM, 174 µM and “Active”.
Turning to `COc1ccccc1NC(=S)N1N=C(c2ccc(O)cc2)CC1c1cccs1` (configuration not stated), the Ki was 0.301 µM in data set [1] and 44 µM in data set [2]. Also, in data set [3], the outcome was Active.
The matching figures for `Oc1ccc(C2=NN(C(=S)Nc3ccccc3)C(c3ccco3)C2)cc1` (configuration not stated): 0.701 µM, 778 µM and “Active”.
For `Cc1ccccc1NC(=S)N1N=C(c2ccc(O)cc2)CC1c1cccs1` (configuration not stated), the Ki in data set [1] amounted to 0.281 µM; in data set [2], 70.2 µM. Also, the outcome in data set [3] was Active.
As to `Cc1cccc(NC(=S)N2N=C(c3ccc(O)cc3)CC2c2cccs2)c1` (configuration not stated), the Ki turned out to be 0.15 µM in data set [1] and 2210 µM in data set [2]. The result in data set [3] was Active.
With `Cc1cccc(NC(=S)N2N=C(c3ccc(O)cc3)CC2c2ccco2)c1` (configuration not stated), the figures for the Ki in data set [1] and in data set [2] were 0.591 µM and 580 µM, respectively. Also, the result in data set [3] was Active.
With `COc1ccc(NC(=S)N2N=C(c3ccc(O)cc3)CC2c2cccs2)cc1` (configuration not stated), the Ki in data set [1] was 0.501 µM; in data set [2], 7150 µM. Moreover, the outcome in data set [3] was Active.
The matching figures for `Cc1ccc(NC(=S)N2N=C(c3ccc(O)cc3)CC2c2cccs2)cc1` (configuration not stated): 0.351 µM, 71.5 µM and “Active”.
As to `Cc1ccccc1NC(=S)N1N=C(c2ccc(O)cc2)CC1c1ccco1` (configuration not stated), the Ki in data set [1] is 0.231 µM; in data set [2] it was 28.8 µM. In addition, the result in data set [3] was Active.
On to `COc1cccc(NC(=S)N2N=C(c3ccc(O)cc3)CC2c2ccco2)c1` (configuration not stated), for which the Ki was determined as 0.176 µM in data set [1] and 460 µM in data set [2]. In data set [3], the result was Active.
The matching figures for `Oc1ccc(C2=NN(C(=S)Nc3ccccc3)C(c3cccs3)C2)cc1` (configuration not stated): 0.48 µM, 47 µM and “Active”.
The matching figures for `COc1cccc(NC(=S)N2N=C(c3ccc(O)cc3)CC2c2cccs2)c1` (configuration not stated): 0.181 µM, 1100 µM and “Active”.
